Published values collected from several papers.
Protocols differ between the studies behind these lines.
Target: Ephrin type-B receptor 4 (EPHB4, Homo sapiens, UniProt P54760)
Residues used in one study (P54760 16-987): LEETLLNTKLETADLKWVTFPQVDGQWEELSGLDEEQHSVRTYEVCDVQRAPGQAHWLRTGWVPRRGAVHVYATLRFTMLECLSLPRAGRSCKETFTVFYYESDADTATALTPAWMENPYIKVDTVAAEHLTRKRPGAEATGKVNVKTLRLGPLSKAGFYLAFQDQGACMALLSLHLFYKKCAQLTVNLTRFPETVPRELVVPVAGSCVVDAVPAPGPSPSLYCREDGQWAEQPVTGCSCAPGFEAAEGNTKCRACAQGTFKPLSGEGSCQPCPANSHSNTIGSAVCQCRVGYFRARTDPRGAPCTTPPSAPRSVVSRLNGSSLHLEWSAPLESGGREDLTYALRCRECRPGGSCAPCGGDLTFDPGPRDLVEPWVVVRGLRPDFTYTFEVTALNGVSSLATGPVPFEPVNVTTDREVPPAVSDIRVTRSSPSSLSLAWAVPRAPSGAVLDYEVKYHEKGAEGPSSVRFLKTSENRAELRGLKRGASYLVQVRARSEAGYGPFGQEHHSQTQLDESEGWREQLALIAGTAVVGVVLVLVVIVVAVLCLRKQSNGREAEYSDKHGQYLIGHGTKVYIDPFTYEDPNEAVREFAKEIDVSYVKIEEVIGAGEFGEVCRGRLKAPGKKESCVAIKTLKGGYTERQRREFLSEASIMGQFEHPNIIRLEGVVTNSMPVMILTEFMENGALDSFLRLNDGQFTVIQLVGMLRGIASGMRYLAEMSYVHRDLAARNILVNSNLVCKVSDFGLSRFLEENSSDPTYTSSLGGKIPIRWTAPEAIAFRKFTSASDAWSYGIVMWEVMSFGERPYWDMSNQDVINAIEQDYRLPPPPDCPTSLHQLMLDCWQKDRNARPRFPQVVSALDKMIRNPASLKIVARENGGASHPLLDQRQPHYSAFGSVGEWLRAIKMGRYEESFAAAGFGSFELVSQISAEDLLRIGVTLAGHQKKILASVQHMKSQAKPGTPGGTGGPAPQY

| Structure (SMILES) | read-out | action | method | concentration | measurement | value |
| --- | --- | --- | --- | --- | --- | --- |
| COc1cc2ncnc(Nc3ccc(Oc4ccccc4)cc3C)c2cc1OC | enzyme activity | inhibitor | – | 1 µM | inhibition | 21% |
| CC1=C(C#N)[C@@H](c2ccc3[nH]nc(C)c3c2)C(C#N)=C(c2ccc(Cl)cc2)N1 | cell-free assay | – | competition with immobilised ligand | 1 µM | remaining binding | 100% |
| CCN(CC)c1ccc(C2=NNC(=O)CC2C)cc1[N+](=O)[O-] (centres unmarked) | enzyme activity | inhibitor | – | 10 µM | remaining activity | 100% |
| CNC(=O)c1cc2c(Oc3ccc(NC(=O)C4(C(=O)Nc5ccc(F)cc5)CC4)cc3)ccnc2cc1OC | enzyme activity | inhibitor | radiometric | 1 µM | inhibition | 83% |
| c1ccc(N2CCN(Cc3nc4ccccc4[nH]3)CC2)nc1 | cell-free assay | – | competition with immobilised ligand | 1 µM | remaining binding | 100% |
| Oc1ccc(-c2nc(-c3ccncc3)c(-c3ccc(F)cc3)[nH]2)cc1 | cell-free assay | – | – | 0.5 µM | remaining signal | 89% |
| Cc1[nH]c(/C=C2\C(=O)Nc3ccc(F)cc32)c(C)c1C(=O)N[C@H]1CCN(C(=O)N(C)C)C1 | enzyme activity | inhibitor | – | 0.1 µM | remaining activity | 111% |
| CS(=O)(=O)N1CCCC(NC(=O)[C@H](CCC2CCCCC2)NC(=O)c2ccc(CNc3ncnc4c3nnn4-c3ccccc3)cc2)C1 (some centres unmarked) | cell-free assay | – | competition with immobilised ligand | 0.1 µM | remaining binding | 96% |
| CC(C)(O)[C@H]1CC[C@H](Nc2ccc3ncc(-c4cccc(C(F)(F)F)c4)n3n2)CC1 | enzyme activity | inhibitor | – | 1 µM | remaining activity | 78.2% |
| Cc1sc(C(=O)NC2COC2)cc1-n1cc(NC(=O)Nc2c(F)cccc2Cl)cn1 | enzyme activity | inhibitor | – | 10 µM | remaining activity | 93.7% |
| CC(C)(C)c1nc2c(s1)c1nc(N)ncc1c1ccc(NS(=O)(=O)c3c(F)cccc3F)c(F)c12 | enzyme activity | inhibitor | radiometric | 1 µM | remaining activity | 93% |
| CO[C@H]1CC[C@H](CNc2ccc(S(=O)(=O)NC(=O)c3ccc(N4CCN(CC5=C(c6ccc(Cl)cc6)CC(C)(C)CC5)CC4)cc3Oc3cnc4[nH]ccc4c3)cc2[N+](=O)[O-])CC1 | cell-free assay | – | competition with immobilised ligand | 1 µM | remaining binding | 100% |
| c1ccc(CNc2nc(N3CCOc4ccccc43)nc3c2CCCC3)cc1 | target engagement in cells | inhibitor | chemoproteomics | 20 mM | inhibition | -4% |
| Cc1ccc(Nc2nccc(N(C)c3ccc4c(C)n(C)nc4c3)n2)cc1S(N)(=O)=O | cell-free assay | – | – | 0.5 µM | remaining signal | 93.8% |
| CCOc1cc(-c2nncn2C)ccc1Nc1ncc2cc(C)nc(NCC(C)(C)C)c2n1 | enzyme activity | inhibitor | FRET | 1 µM | inhibition | < 15% |
| CNCc1ccc(-c2cc(-c3nc(-c4ccc(S(=O)(=O)C(C)C)cc4)cnc3N)on2)cc1 | enzyme activity | inhibitor | – | 2 µM | inhibition | 10% |
| O=C(NCc1ncc(C(F)(F)F)cc1Cl)c1ccc2c(c1)C1(CCS(=O)(=O)CC1)[C@H](C1CC1)N2S(=O)(=O)c1ccc(F)cc1 | cell-free assay | – | competition with immobilised ligand | 1 µM | remaining binding | 100% |
| FC(F)c1nc2ccccc2n1-c1nc(N2CCOCC2)nc(N2CCOCC2)n1 | enzyme activity | inhibitor | – | 10 µM | remaining activity | 105% |
| CCCS(=O)(=O)Nc1ccc(F)c(C(=O)c2c[nH]c3ncc(-c4ccc(Cl)cc4)cc23)c1F | enzyme activity | inhibitor | – | 1 µM | inhibition | < 20% |
| CC(=O)Nc1c(C(C)=O)c(=O)n(C)c2nc(-c3ccc(Cl)cc3Cl)c(-c3ccc(Cl)cc3)cc12 | cell-free assay | – | competition with immobilised ligand | 1 µM | remaining binding | 100% |
| COc1cc(Nc2cnc(C#N)c(O[C@H](C)CN(C)C)n2)ncc1-c1cnn(C)c1 | enzyme activity | inhibitor | radiometric | 10 µM | remaining activity | 88% |
| O=C1NC(=O)c2cc(Nc3ccc(F)cc3)c(Nc3ccc(F)cc3)cc21 | cell-free assay | – | – | 0.5 µM | remaining signal | 108% |
| Cc1ccc(C(=O)NCc2ccsc2)cc1C#Cc1cn(C(C)C)c2ncnc(N)c12 | enzyme activity | inhibitor | – | 1 µM | activity vs control | 28% |
| CCCCNc1ncc2c(-c3ccc(F)cc3)nn(C[C@H]3CC[C@H](N)CC3)c2n1 | target engagement in cells | inhibitor | chemoproteomics | 20 mM | inhibition | 97.5% |
| CN([C@@H]1CCc2c(CC(=O)O)c3cc(S(C)(=O)=O)ccc3n2C1)S(=O)(=O)c1ccc(F)cc1 | cell-free assay | – | competition with immobilised ligand | 1 µM | remaining binding | 95% |
| CC/C(=N\NC(=O)NCc1cccc(O)c1)c1ccc(O)c(C)c1O | enzyme activity | inhibitor | – | 0.1 µM | inhibition | 0.2% |
| C[C@@H](c1cccc(C#N)c1)n1cc(Cl)cc(C(N)=O)c1=N | cell-free assay | – | competition with immobilised ligand | 1 µM | remaining binding | 96% |
| N#CCCc1ccc2c(c1)-c1[nH]c3ccc([N+](=O)[O-])cc3c1CC(=O)N2 | cell-free assay | – | – | 0.5 µM | remaining signal | 82.2% |
| Cc1cc(NC(=O)c2cccc3cc(-c4cccc5[nH]nc(N)c45)ccc23)ccc1F | enzyme activity | inhibitor | – | 0.1 µM | activity vs control | 109% |
